Reference: ChEMBL document CHEMBL1140177 (J Med Chem, 2008)
pIC50: −log10 of the molar value. In brackets after ≈: the same amount, converted by molar mass.

What was measured:
[1] = target: Human immunodeficiency virus type 1 reverse transcriptase (Human immunodeficiency virus 1, UniProt Q72547); test: Inhibition of wild type HIV1 RT polymerase by SPA
[2] = tested on: Human immunodeficiency virus 1; test: Antiviral activity against wild type HIV1 in presence of 40% normal human serum; type: functional, organism-based
Summary of the method: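 Monogram Bioscience PhenoScreen cell-culture assay run with 40% NHS. […] Value is the geometric mean of n = 2.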

[3] = Volume of distribution in Beagle dog at 2 mg/kg, po and 0.25 mg/kg, iv; type: ADME, organism-based, Canis lupus familiaris; conditions: in vivo
Summary of the method: (§1)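 Two beagle dogs, averaged. Oral dose 2 mpk in Imwitor/Tween; intravenous dose 0.25 mpk in DMSO.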

[4] = tested on: Human immunodeficiency virus 1; test: Antiviral activity against HIV1 with reverse transcriptase K103N mutant in presence of 40% normal human serum; type: functional, organism-based
[5] = target: Human immunodeficiency virus type 1 reverse transcriptase (Human immunodeficiency virus 1, UniProt Q72547, K103N); test: Inhibition of HIV1 RT polymerase K103N mutant by SPA
[6] = tested on: Human immunodeficiency virus 1; test: Antiviral activity against HIV1 with reverse transcriptase L100I mutant in presence of 40% normal human serum; type: functional, organism-based
[7] = Clearance in rhesus monkey at 10 mg/kg, po and 1 mg/kg, iv; type: ADME, organism-based, Macaca mulatta; conditions: in vivo
Summary of the method: (§2)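 Two rhesus macaques, averaged. Oral dose 10 mpk in Imwitor/Tween; intravenous dose 1 mpk in DMSO.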

[8] = tested on: Human immunodeficiency virus 1; test: Antiviral activity against HIV1 with reverse transcriptase K103N/P225H mutant in presence of 40% normal human serum; type: functional, organism-based
[9] = tested on: Human immunodeficiency virus 1; test: Antiviral activity against HIV1 with reverse transcriptase K103N/V179E mutant in presence of 40% normal human serum; type: functional, organism-based
[10] = tested on: Human immunodeficiency virus 1; test: Antiviral activity against HIV1 with reverse transcriptase G190S mutant in presence of 40% normal human serum; type: functional, organism-based
[11] = tested on: Human immunodeficiency virus 1; test: Antiviral activity against HIV1 with reverse transcriptase K103N mutant infected in human MT4 cells after 72 hrs in presence of 10% fetal bovine serum; type: functional; conditions: Human immunodeficiency virus 1, MT4, 72 h; read-out: CIC95
Summary of the method: (§3)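 Mutant HIV-1 spread was assayed in MT-4 human T-lymphoid cells kept in RPMI 1640 with 10% FBS. CIC95 is the concentration that inhibits viral spread by >95%. Values are geometric means of two determinations, or mean with standard deviation where n > 3. Cytotoxicity was checked up to an assay limit of 8.3 µM.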

[12] = AUC in Beagle dog at 2 mg/kg, po; type: ADME, organism-based, Canis lupus familiaris; parameters: dose 2 mg/kg, route oral; conditions: plasma; summary of the method: as §1
[13] = Volume of distribution in Sprague-Dawley rat at 10 mg/kg, po and 2 mg/kg, iv; type: ADME, organism-based; conditions: in vivo
[14] = tested on: Human immunodeficiency virus 1; test: Antiviral activity against HIV1 with reverse transcriptase G190A mutant in presence of 40% normal human serum; type: functional, organism-based
[15] = tested on: Human immunodeficiency virus 1; test: Antiviral activity against HIV1 with reverse transcriptase K103N/Y181C mutant in presence of 40% normal human serum; type: functional, organism-based
[16] = Solubility at pH 7; type: physicochemical; conditions: buffer
[17] = AUC in Sprague-Dawley rat at 10 mg/kg, po; type: ADME, organism-based; parameters: dose 10 mg/kg, route oral; conditions: plasma
[18] = target: Human immunodeficiency virus type 1 reverse transcriptase (Human immunodeficiency virus 1, UniProt Q72547, Y181C); test: Inhibition of HIV1 RT polymerase Y181C mutant by SPA
[19] = Oral bioavailability in Sprague-Dawley rat at 10 mg/kg; type: ADME, organism-based; conditions: in vivo
[20] = tested on: Human immunodeficiency virus 1; test: Antiviral activity against HIV1 with reverse transcriptase K101E/G190A mutant in presence of 40% normal human serum; type: functional, organism-based
[21] = tested on: Human immunodeficiency virus 1; test: Antiviral activity against HIV1 with reverse transcriptase Y181C/G190A mutant in presence of 40% normal human serum; type: functional, organism-based
[22] = tested on: Human immunodeficiency virus 1; test: Antiviral activity against HIV1 with reverse transcriptase Y188L mutant in presence of 40% normal human serum; type: functional, organism-based
[23] = Solubility at pH 2; type: physicochemical; conditions: buffer
[24] = Half life in rhesus monkey at 10 mg/kg, po and 1 mg/kg, iv; type: ADME, organism-based, Macaca mulatta; conditions: in vivo; summary of the method: as §2
[25] = tested on: Human immunodeficiency virus 1; test: Antiviral activity against HIV1 with reverse transcriptase K103N/G190A mutant in presence of 40% normal human serum; type: functional, organism-based
[26] = Oral bioavailability in Beagle dog at 2 mg/kg; type: ADME, organism-based, Canis lupus familiaris; conditions: in vivo; summary of the method: as §1
[27] = tested on: Human immunodeficiency virus 1; test: Antiviral activity against wild type HIV1 infected in human MT4 cells after 72 hrs in presence of 10% fetal bovine serum; type: functional; conditions: Human immunodeficiency virus 1, MT4, 72 h; read-out: CIC95
Summary of the method: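 MT-4 human T-lymphoid cells in RPMI 1640 with 10% FBS. CIC95 is the concentration that inhibits viral spread by >95%. Values are either geometric means of two determinations or given with standard deviations for n > 3 or n > 50.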

[28] = Half life in Sprague-Dawley rat at 10 mg/kg, po and 2 mg/kg, iv; type: ADME, organism-based; conditions: in vivo
[29] = tested on: Human immunodeficiency virus 1; test: Antiviral activity against HIV1 with reverse transcriptase Y181C mutant in presence of 40% normal human serum; type: functional, organism-based
[30] = Clearance in Sprague-Dawley rat at 10 mg/kg, po and 2 mg/kg, iv; type: ADME, organism-based; conditions: in vivo
[31] = Oral bioavailability in rhesus monkey at 10 mg/kg; type: ADME, organism-based, Macaca mulatta; conditions: in vivo
[32] = tested on: Human immunodeficiency virus 1; test: Antiviral activity against HIV1 with reverse transcriptase Y181C mutant infected in human MT4 cells after 72 hrs in presence of 10% fetal bovine serum; type: functional; conditions: Human immunodeficiency virus 1, MT4, 72 h; read-out: CIC95; summary of the method: as §3
[33] = Volume of distribution in rhesus monkey at 10 mg/kg, po and 1 mg/kg, iv; type: ADME, organism-based, Macaca mulatta; conditions: in vivo; summary of the method: as §2
[34] = tested on: Human immunodeficiency virus 1; test: Antiviral activity against wild type HIV1 infected in human MT4 cells after 72 hrs in presence of 50% normal human serum; type: functional; conditions: Human immunodeficiency virus 1, MT4, 72 h; read-out: CIC95
Summary of the method: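 MT-4 human T-lymphoid cells in RPMI 1640 with 50% NHS. CIC95 is the concentration that inhibits viral spread by >95%. Values are either geometric means of two determinations or given with standard deviations for n > 3 or n > 50.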

[35] = AUC in rhesus monkey at 10 mg/kg, po; type: ADME, organism-based, Macaca mulatta; parameters: dose 10 mg/kg, route oral; conditions: plasma
[36] = Half life in Beagle dog at 2 mg/kg, po and 0.25 mg/kg, iv; type: ADME, organism-based, Canis lupus familiaris; conditions: in vivo; summary of the method: as §1
[37] = Clearance in Beagle dog at 2 mg/kg, po and 0.25 mg/kg, iv; type: ADME, organism-based, Canis lupus familiaris; conditions: in vivo; summary of the method: as §1

N#Cc1cc(Cl)cc(Oc2cc(OCc3n[nH]c4ncccc34)ccc2Cl)c1
pIC50 [1]: 9.40 | pIC50 [2]: 8.82 | Vd [3]: 2.6 L/kg | pIC50 [4]: 8.60 | pIC50 [5]: 9.30 | pIC50 [6]: 8.96 | clearance [7]: 19 mL/min/kg | pIC50 [8]: 8.32 | pIC50 [9]: 8.22 | pIC50 [10]: 8.17 | IC95 [11]: 14.6 nM | AUC [12]: 1.6 µM·h | Vd [13]: 5.3 L/kg | pIC50 [14]: 8.74 | pIC50 [15]: 7.47 | solubility [16]: 0.1 µg/mL (≈ 0.243 µM) | AUC [17]: 9.5 µM·h | pIC50 [18]: 9.70 | bioavailability [19]: 58% | pIC50 [20]: 8.32 | pIC50 [21]: 7.77 | pIC50 [22]: 6.05 | solubility [23]: < 0.1 µg/mL | half-life [24]: 8.2 h | pIC50 [25]: 8.40 | bioavailability [26]: 17% | IC95 [27]: 10.3 nM | half-life [28]: 4.1 h | pIC50 [29]: 8.39 | clearance [30]: 28 mL/min/kg | bioavailability [31]: 3% | IC95 [32]: 22 nM | Vd [33]: 4.4 L/kg | IC95 [34]: 34 nM | AUC [35]: 0.3 µM·h | half-life [36]: 11.8 h | clearance [37]: 8.9 mL/min/kg

N#Cc1cc(Cl)cc(Oc2cc(OCc3n[nH]c4ccncc34)ccc2Cl)c1
pIC50 [1]: 8.92 | pIC50 [5]: 8.42 | IC95 [11]: 922 nM | pIC50 [18]: 8.21 | IC95 [27]: 169 nM | IC95 [32]: 278 nM | IC95 [34]: 307 nM
